Source: ChEMBL document CHEMBL1123673, “Comparison of aminoglycoside antibiotics with respect to uptake and lethal activity in Escherichia coli” (J Med Chem, 1987)

Columns and labels:
[1] = system: Escherichia coli;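 further: escherichia coli cells, read-out is the rate of enhanced [3H]DHS uptake, C50 being the level that yields half of the maximal rate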
[2] = system: Escherichia coli; test: Estimated rate of [3H]DHS uptake in Escherichia coli K12 (ATCC 25868); assay type: functional; set-up: unit not given here
Outline: (§1)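 Cultures in tryptone-peptone broth at 37 °C with shaking, grown from OD600 ~0.05 to 0.20, then preexposed to antibiotic for 20 min at 37 °C. Cells pelleted, resuspended in equal volume fresh broth, pulsed 5.0 min at 37 °C with [3H]DHS (1.0 µCi/mL, 3.8 Ci/mmol). Samples filtered, washed with 0.1 M LiCl, scintillation counted. C50 = half-maximal rate estimated from dose-response curves.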

[3] = system: Escherichia coli; test: Estimated rate of [3H]DHS (Dihydrostreptomycin) uptake in Escherichia coli K12 (ATCC 25868) [pmol/min (optical density unit)E-1] at the C50 was determined.; OD means optical density; assay type: functional
Outline: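 E. coli K12 grown in tryptone-peptone broth at 37 °C with shaking to OD600 0.20, preexposed 20 min at 37 °C to antibiotic across a dose range; cells pelleted, resuspended in TPB, given [3H]DHS (1.0 µCi/mL, 3.8 Ci/mmol) for 5.0 min at 37 °C; filtered, washed with 0.1 M LiCl, scintillation counted. Rate read at C50 (half-maximal induced rate) from dose-response curves.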

[4] = (§2) Percent killing of the total Escherichia coli K12 (ATCC 25868) cells at the C50 concentration was determined.; assay type: functional
[5] = (§3) Lethal dose required to kill 90% of the Escherichia coli K12 (ATCC 25868) cell population; assay type: functional
Outline: (§4)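 E. coli K12 in tryptone-peptone broth at 37 °C, OD600 0.20, exposed 20 min at 37 °C to antibiotic; pellets resuspended to OD600 0.10–0.15 in TPB, serially diluted, plated on tryptone-peptone agar, colonies counted after overnight at 37 °C. Value is the concentration killing 90% of the population.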

[6] = system: Escherichia coli; test: Estimated rate of [3H]DHS (Dihydrostreptomycin) uptake in Escherichia coli K12 (ATCC 25868) [pmol/min (optical density unit)E-1] at the C50 was determined;OD means optical density; assay type: functional
Outline: as §1

[7] = as §2; assay type: ADME
[8] = as §3; assay type: ADME
Outline: as §4

[9] = (§5) Percent killing of the total Escherichia coli K12 (ATCC 25868)cells at the C50 concentration was determined.; assay type: ADME
[10] = as §5; assay type: functional
[11] = system: Escherichia coli; test: Concentration required for half maximum rate of enhanced [3H]DHS (Dihydrostreptomycin) uptake in Escherichia coli K12 (ATCC 25868)was estimated from dose-response curves; assay type: functional
Outline: as §1

Compound	C50 [1] [µM]	Uptake at C50 [2]	Kill at C50 [7] [%]	LD90 [8] [µM]	further results
4-Amino-N-[5-amino-4-(3-amino-6-aminomethyl-4,5-dihydroxy-tetrahydro-pyran-2-yloxy)-3-(3,4-dihydroxy-5-hydroxymethyl-tetrahydro-furan-2-yloxy)-2-hydroxy-cyclohexyl]-2-hydroxy-butyramide (Butirosin)	0.13	4	–	–	–
NCC[C@H](O)C(=O)N[C@@H]1C[C@H](N)[C@@H](O[C@H]2O[C@H](CN)[C@@H](O)[C@H](O)[C@H]2O)[C@H](O)[C@H]1O[C@H]1O[C@H](CO)[C@@H](O)[C@H](N)[C@H]1O (stereo in doubt)	0.21	–	–	–	Uptake at C50 [3]: 4.7
NCC[C@H](O)C(=O)N[C@@H]1C[C@H](N)[C@@H](O[C@H]2O[C@H](CN)[C@@H](O)[C@H](O)[C@H]2O)[C@H](O)[C@H]1O[C@H]1O[C@H](CO)[C@@H](O)[C@H](N)[C@H]1O (stereo in doubt) [AMIKACIN]	–	–	–	–	Kill at C50 [4]: 76%; LD90 [5]: 0.32 µM
CN[C@@H]1[C@@H](O[C@H]2O[C@H](CO)[C@@H](N)[C@H](O)[C@H]2O)OC2C[C@@H](N)[C@@H](O[C@H]3[C@H](O)[C@@H](O)[C@H](N)C[C@@H]3N)OC2[C@@H]1O (stereo partly specified) [APRAMYCIN]	0.87	–	95	0.67	Uptake at C50 [6]: 4
NC[C@H]1O[C@H](O[C@H]2[C@H](O)[C@@H](O[C@H]3O[C@H](CO)[C@@H](O)[C@H](N)[C@H]3O)[C@H](N)C[C@@H]2N)[C@H](N)[C@@H](O)[C@@H]1O [BEKANAMYCIN]	0.27	6.8	–	1.1	Kill at C50 [9]: 31%
NC[C@@H]1O[C@H](O[C@H]2[C@@H](O)[C@H](O[C@@H]3[C@@H](O)[C@H](N)C[C@H](N)[C@H]3O[C@H]3O[C@H](CN)[C@@H](O)[C@H](O)[C@H]3N)O[C@@H]2CO)[C@H](N)[C@@H](O)[C@@H]1O [FRAMYCETIN]	0.34	1.6	82	0.46	–
CN[C@@H]1[C@@H](O)[C@@H](O[C@@H]2[C@@H](O)[C@H](O[C@H]3O[C@H]([C@@H](C)NC)CC[C@H]3N)[C@@H](N)C[C@H]2N)OC[C@]1(C)O [GENTAMICIN C1]	0.21	–	85	0.25	Uptake at C50 [3]: 5.5
NC[C@H]1O[C@H](O[C@H]2[C@H](O)[C@@H](O[C@H]3O[C@H](CO)[C@@H](O)[C@H](N)[C@H]3O)[C@H](N)C[C@@H]2N)[C@H](O)[C@@H](O)[C@@H]1O [KANAMYCIN A]	–	–	93	0.85	–
NC[C@@H]1O[C@H](O[C@H]2[C@@H](O)[C@H](O[C@@H]3[C@@H](O)[C@H](N)C[C@H](N)[C@H]3O[C@H]3O[C@H](CO)[C@@H](O)C[C@H]3N)O[C@@H]2CO)[C@H](N)[C@@H](O)[C@@H]1O[C@H]1O[C@H](CO)[C@@H](O)[C@H](O)[C@@H]1O [LIVIDOMYCIN]	0.18	5.5	–	0.87	Kill at C50 [9]: 40%
CCN[C@@H]1C[C@H](N)[C@@H](O[C@H]2OC(CN)=CC[C@H]2N)[C@H](O)[C@H]1O[C@H]1OC[C@](C)(O)[C@H](NC)[C@H]1O [NETILMICIN]	0.32	5.8	86	0.38	–
NC[C@@H]1O[C@H](O[C@H]2[C@@H](O)[C@H](O[C@@H]3[C@@H](O)[C@H](N)C[C@H](N)[C@H]3O[C@H]3O[C@H](CO)[C@@H](O)[C@H](O)[C@H]3N)O[C@@H]2CO)[C@H](N)[C@@H](O)[C@@H]1O [PAROMOMYCIN]	0.32	3.9	–	0.78	Kill at C50 [9]: 61%
NC[C@H]1O[C@H](O[C@H]2[C@H](O[C@@H]3O[C@H](CO)[C@@H](O)[C@H]3O)[C@@H](O)[C@H](N)C[C@@H]2N)[C@H](N)[C@@H](O)[C@@H]1O [RIBOSTAMYCIN]	1.2	2.6	99	0.17	–
CN[C@@H]1[C@@H](O)[C@@H](O[C@@H]2[C@@H](O)[C@H](O[C@H]3OC(CN)=CC[C@H]3N)[C@@H](N)C[C@H]2N)OC[C@]1(C)O [SISOMICIN]	0.31	7	77	0.49	–
CN[C@@H]1[C@H](O[C@H]2[C@H](O[C@H]3[C@H](O)[C@@H](O)[C@H](N=C(N)N)[C@@H](O)[C@@H]3N=C(N)N)O[C@@H](C)[C@]2(O)C=O)O[C@@H](CO)[C@H](O)[C@H]1O [STREPTOMYCIN]	0.34	5.8	–	–	LD90 [5]: 0.36 µM; Kill at C50 [10]: 88%
NC[C@H]1O[C@H](O[C@H]2[C@H](O)[C@@H](O[C@H]3O[C@H](CO)[C@@H](O)[C@H](N)[C@H]3O)[C@H](N)C[C@@H]2N)[C@H](N)C[C@@H]1O [TOBRAMYCIN]	–	8.3	–	0.71	C50 [11]: 0.24 µM; Kill at C50 [9]: 54%
GENTAMICIN [listing 1 of 2 here]	–	–	–	0.43	Kill at C50 [9]: 72%
GENTAMICIN [listing 2 of 2 here]	0.24	7.3	–	–	–
